# RGS4 pot: RGS4 potentiation or activation | HEK293 M3R/inducible RGS4, carbachol calcium flux Fluo4; hits give low values | 310,000 compounds, 0.92% hits | B-score at 10 µM | AID 463111;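 active = B-score of the integrated calcium signal more than 4 SD below the library mean, with starting fluorescence not abnormally high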;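 note: negative B-score means reduced calcium response which marks RGS4 activation or potentiation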
#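 Material: M3R-expressing HEK293 line, RGS4 induced by doxycycline | Schedule: Overnight RGS4 induction, 30 min dye load 37 °C, 20 min compound RT | Measured by: Fluo4 fluorescence kinetic imaging of calcium | Read-out: Integrated calcium ratio converted to B score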
# MrgX1 antagonist: antagonists of human MrgX1 receptor; Q96LB2; MRGX1-HEK293 calcium flux, Fluo-4, BAM8-22 antagonism; hits give low values; B-score at 10 µM; 310,000 compounds, 1.3% hits;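 active = calcium-response B-score plate-corrected more than 3 library SD below zero, starting fluorescence within 5 deviations, no agonist response on first addition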;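 note: peak minus trough fluorescence over baseline after final BAM8-22 challenge near maximal dose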
# Target sequence (Q96LB2 whole entry, looked up): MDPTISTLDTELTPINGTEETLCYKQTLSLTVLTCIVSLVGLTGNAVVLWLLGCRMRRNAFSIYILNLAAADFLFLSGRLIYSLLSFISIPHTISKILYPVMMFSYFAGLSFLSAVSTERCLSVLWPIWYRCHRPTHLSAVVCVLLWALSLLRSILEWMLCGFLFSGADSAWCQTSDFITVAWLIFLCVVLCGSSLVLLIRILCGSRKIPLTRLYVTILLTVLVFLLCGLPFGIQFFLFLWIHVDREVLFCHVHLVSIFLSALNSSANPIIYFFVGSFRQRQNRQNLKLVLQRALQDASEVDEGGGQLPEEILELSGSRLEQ
# RGS4 block: inhibitors of human RGS4. HEK293 M3R/RGS4 inducible, Fluo-4 calcium flux; hits give high values; triggered by carbachol at its EC20. B-score at 10 µM. 310,000 compounds, 0.45% hits;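 active = B-score, a plate-corrected calcium signal, over three deviations above library mean, with baseline fluorescence within five deviations of library mean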;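 note: RGS4 expression induced by doxycycline in cells with stable M3 receptor; B-score is computed from the integrated fluorescence ratio over baseline after carbachol; higher B-score means a larger calcium signal and so more RGS4 inhibition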
# Target sequence (P49798 whole entry, looked up): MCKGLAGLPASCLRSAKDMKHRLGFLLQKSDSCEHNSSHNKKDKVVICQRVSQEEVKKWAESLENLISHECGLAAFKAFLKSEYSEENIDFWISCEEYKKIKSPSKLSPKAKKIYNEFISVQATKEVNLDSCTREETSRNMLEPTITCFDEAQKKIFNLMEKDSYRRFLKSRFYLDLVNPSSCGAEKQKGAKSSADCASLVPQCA
# MrgX1 agonist: activates human MrgX1 receptor signaling; MrgX1-HEK293 cells, Fluo-4 calcium fluorescence, agonist mode; hits give high values; B-score at 10 µM; 310,000 compounds, 0.44% hits; Q96LB2;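 active = calcium response B-score plate-corrected fluorescence ratio at least 3 library SD, with starting fluorescence B-score inside 5 SD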
#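 Assay system: stable human MrgX1 HEK293 cell line. Quantity: 15,000 cells per well. Schedule: cells plated overnight, dye loaded 0.5 h 37 °C, 0.5 h room temperature. Detection: Fluo-4 NW calcium-flux fluorescence, kinetic read. Read-out basis: peak-minus-minimum fluorescence over baseline, converted to B scores. Control set: positive and negative control wells on each plate.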
# MrgX1 allo act: allosterically activates human MrgX1 receptor signaling; Q96LB2; MrgX1-HEK293, Fluo-4 calcium flux, FDSS; hits give high values; B-score at 10 µM; 310,000 compounds, 0.63% hits;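 active = plate-corrected calcium response at least 3 library SD above typical, normal starting fluorescence, not activating the receptor alone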;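 note: compound read alongside a low EC10 to EC30 dose of BAM8-22 agonist; peak minus trough fluorescence over baseline measured at the second addition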
# RGS4 inh valid: validation of RGS4 inhibitors. shares compounds with RGS4 block. HEK293 M3R/RGS4, carbachol calcium Fluo-4 fluorescence; carbachol added at its EC20; 0 = buffer wells, 100 = carbachol control. calcium response, % at 10 µM. 1,700 compounds, 65% hits. AID 492999;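 active = duplicate-averaged calcium response above the buffer-only control mean plus 5 SD of those controls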;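 note: integrated fluorescence ratio F max minus min over baseline F0; higher response in RGS4-induced cells means RGS4 inhibition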
# M3R Ca ctr: checks RGS4 inhibitor effects in non-induced HEK293 M3R cells; shares compounds with RGS4 block; carbachol calcium Fluo-4; submaximal (EC20) carbachol stimulus; buffer wells 0%, carbachol control wells 100%; activity (percent), % at 10 µM; 1,900 compounds, 20% hits; AID 493000; call rule not given here;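 note: RGS4 induction absent so cells express M3R without RGS4; higher means more calcium signal and flags a non-specific hit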
# RGS4 inh ctr2: second RGS4 inhibitor counter-screen in uninduced cells lacking carbachol; shares compounds with RGS4 block; HEK293 M3R/RGS4 non-induced, Fluo-4 calcium, no carbachol; normalised: buffer wells 0%, carbachol wells 100%; calcium response (agonist-mode artifact), % at 10 µM; 1,900 compounds, 22% hits; AID 493001;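 active = duplicate-averaged calcium rise in uninduced cells above buffer wells' mean plus 5 SD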
# Active calls of the source: *; i = inactive; x = no result given. In the library only some 3.5% were active in any assay of this set; here they are far more common.
SMILES,RGS4 pot,MrgX1 antagonist,RGS4 block,MrgX1 agonist,MrgX1 allo act,RGS4 inh valid,M3R Ca ctr,RGS4 inh ctr2
Cc1cc(N=Cc2cc(Cl)ccc2O)no1,i,i,5.7*,i,i,7.0%*,30%*,i
COc1ccc(S(=O)(=O)N2CCCOC2CNC(=O)C(=O)NC2CCCC2)cc1 (stereo not given),i,i,i,i,i,i,i,i
COc1ccc(CCNC(=O)C(=O)NCC2OCCCN2S(=O)(=O)c2cc(C)ccc2C)cc1 (stereo not given),i,i,i,i,i,x,x,x
CN(C)CCOC(c1ccccc1)c1ccccc1 (tested in a mixture with another compound),i,i,i,i,i,x,x,x
COc1ccc(Nc2nc(N3CCOCC3)nc(N3CCOCC3)n2)c(OC)c1,i,i,i,i,i,i,i,i
C=CCn1c(=O)c2c(nc3n2CC(C)CN3Cc2ccccc2)n(C)c1=O (stereo not given),i,i,i,i,i,x,x,x
Cc1cc(C2(c3ccc(O)c(C)c3)C(=O)Nc3ccccc32)ccc1O,i,i,i,i,i,x,x,x
O=[N+]([O-])/C=C/c1cn(Cc2ccc(Cl)cc2)c2ccccc12,i,i,8.6*,i,i,24%*,i,76%*
O=C1c2[nH]nc(-c3ccccc3O)c2C(c2ccccc2F)N1Cc1ccco1 (stereo not given),i,i,16*,i,i,34%*,40%*,i
Nc1c(S(=O)(=O)c2cccs2)c2nc3ccccc3nc2n1Cc1ccc2c(c1)OCO2,i,i,6.9*,i,i,9.5%*,i,i
CCOc1ccc(/C(O)=C2/C(=O)C(=O)N(c3nc(C)c(C)s3)C2c2ccco2)cc1 (stereo not given),i,i,i,i,i,x,i,i
CCOc1ncccc1C(=O)Nc1cccc(Cl)c1Cl,i,i,i,i,i,x,x,x
COC(=O)c1c(C)oc2c1cc(NS(=O)(=O)c1ccc(C(=O)O)cc1)c1ccccc12,i,i,5.6*,i,i,16%*,i,i
Cc1c(Cl)cccc1NC(=O)COC(=O)c1c2c(nc3ccccc13)CCN(Cc1ccccc1)C2,i,i,i,i,i,x,x,x
CCCc1nnc2n1N=C(c1ccc(OC)c(OC)c1)CS2,i,i,7.4*,i,i,12%*,28%*,i
O=C(CCCN1CCOCC1)c1ccc2c(c1)OCCO2,i,i,i,i,i,i,i,i
Nc1nn2cc(-c3ccccc3)nc2c2ccccc12,i,i,i,i,i,x,i,i
CCOC(=O)[C@@H]1[C@H]2COc3ccc(Br)cc3[C@@H]2N2C(=O)N(c3ccc(Cl)cc3)C(=O)[C@]12C,i,i,i,i,i,x,i,i
Cc1ccc(-c2cc(-c3ccccc3)c(C#N)c(N)n2)o1,i,i,7.7*,i,i,5.5%*,i,i
COc1ccc(CC(=O)NCCCCc2ccccc2)cc1OC,i,i,i,i,i,x,x,x
COc1ccc(-n2nnc3c(SC(C(C)=O)C(=O)N(C)C)ncnc32)cc1 (stereo not given),i,i,i,i,i,x,x,x
COc1cc(C(=O)N/N=C/c2ccc(OC(=O)c3cccc(C)c3)cc2)ccc1O,i,i,i,i,i,x,x,x
CCOc1cccc(-c2c(C(=O)N/N=C/c3cccs3)nnn2-c2nonc2N)c1,i,i,5.6*,i,i,30%*,i,i
OC(C#CCN1CCCCCC1)(c1ccccc1)c1cccnc1 (stereo not given),i,i,i,i,i,x,x,x
C[C@]12C(=O)N(c3ccccc3)C(=O)N1[C@@H]1c3ccccc3OC[C@@H]1[C@H]2c1ccccc1,i,i,i,i,i,i,i,i
SMILES,RGS4 pot,MrgX1 antagonist,RGS4 block,MrgX1 agonist,MrgX1 allo act,RGS4 inh valid,M3R Ca ctr,RGS4 inh ctr2
Cc1ccccc1NCC(=O)N/N=C/c1c(C)c(C(=O)c2ccc(Cl)cc2)n2ccccc12,i,i,i,i,i,i,i,31%*
COc1ccc(CNC(=S)NC(C)CCc2ccccc2)cc1 (stereo not given),i,i,i,i,i,x,x,x
COc1cccc(NC(=O)N2CCCC2C(=O)NC2CCCC2)c1 (stereo not given),i,i,i,i,i,x,x,x
c1ccc(-c2csc(Nc3ccccn3)n2)cc1,i,i,i,i,i,i,i,i
COc1ccc(N2C(=O)C(Cl)=C(NCc3ccccc3)C2=O)cc1,i,i,i,i,i,x,x,x
CC1(C)CC(=O)C(C(C#Cc2ccccc2)C2=C(O)CC(C)(C)CC2=O)=C(O)C1,i,i,8*,i,i,44%*,i,22%*
COc1ccc(C2=Nn3c(nnc3C3CCCCC3)SC2)cc1OC,i,i,11*,i,i,22%*,49%*,i
CCN(CCO)c1nc(SC)nc2c1sc1nc(-c3ccco3)c3c(c12)CCC3,i,i,i,i,i,i,i,i
COc1cc(/C=C2\SC(=S)N(NC(=O)c3ccccc3OC)C2=O)ccc1O,i,i,i,i,i,x,x,x
O=C(O)c1ccc(Cn2cc(/C=C\[N+](=O)[O-])c3ccccc32)o1,i,i,i,i,i,i,i,i
CCc1ccc2nc(NC(=O)c3cc(C)on3)sc2c1,i,i,6.4*,i,i,25%*,36%*,i
Cn1cc(Cl)c(C(=O)NNC(=S)NC2CCCCC2)n1,i,i,15*,i,i,39%*,50%*,i
COc1ccc(N2C(=O)CC(Sc3ncn[nH]3)C2=O)c(OC)c1 (stereo not given),i,i,12*,i,i,22%*,i,i

# From PubChem
